From ChEMBL document CHEMBL3243947 (J Med Chem, 1979)
Where a name gives a salt, the structure may show the parent alone.

Assays:
[1] = system: Heart; assay: Antiarrhythmic activity in New Zealand White rabbit isolated atria assessed as reduction of maximum driving frequency after 15 mins; assay type: functional, Oryctolagus cuniculus
In short: (§1)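 Isolated atria stabilized 90 min, paced by 2-ms pulses via platinum electrodes near SA node at 2.5× threshold voltage (threshold found at 240 pulses/min, mean of three). MDF averaged over three determinations. Drug added cumulatively without washout, reading 15 min after each dose, until MDF fell ~60%. Percent decrease in MDF or peak height plotted against log molar concentration and fitted by linear regression. Log ED40 read graphically. Three tissues per compound, averaged with SD.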

[2] = Negative inotropic activity in New Zealand White rabbit isolated atria assessed as reduction of tissue contractility after 15 mins; parameters: species or system Oryctolagus cuniculus, Cardiac atrium; details: 0.25 h; in short: as §1
[3] = Selectivity index, ratio of pED40 for tissue contractility to pED40 for maximum driving response in New Zealand White rabbit isolated atria; parameters: species or system Oryctolagus cuniculus, Cardiac atrium
In short: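 Ratio of ED40 for contractility to ED40 for MDF. Both come from the same cumulative 15-min dosing of paced isolated atria, with three tissues per compound.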

[4] = Octanol-phosphate buffer partition coefficient, log P of the compound; assay type: physicochemical
In short: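 Compound stock in octanol-saturated buffer, about 0.05 mg/mL. Shaken with octanol 2 h at 37 °C, 200 oscillations/min, then centrifuged 2000 rpm for 4 min. Buffer-phase UV absorbance at λmax near 300 nm measured before and after. P = (Astd − Aext)/(Aext·f), with f the octanol:buffer volume ratio. Run in triplicate.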

[5] = system: Heart; assay: Antiarrhythmic activity in New Zealand White rabbit isolated atria assessed as reduction of maximum driving frequency after 15 mins in presence of 4X10'-8 M propranolol; assay type: functional, Oryctolagus cuniculus; in short: as §1
[6] = Negative inotropic activity in New Zealand White rabbit isolated atria assessed as reduction of tissue contractility after 15 mins in presence of 4X10'-8 M propranolol; parameters: species or system Oryctolagus cuniculus, Cardiac atrium; details: 0.25 h; in short: as §1
[7] = Selectivity index, ratio of pED40 for tissue contractility to pED40 for maximum driving response in New Zealand White rabbit isolated atria in presence of 4X10'-8 M propranolol; parameters: species or system Oryctolagus cuniculus, Cardiac atrium

| Structure (SMILES) | pED40 [1] | pED40 [2] | Selectivity Index [3] | logP [4] | pED40 [5] | pED40 [6] | Selectivity Index [7] |
| --- | --- | --- | --- | --- | --- | --- | --- |
| CC(C)NCC(O)COc1ccc(N)c2ccccc12.Cl (stereo unspecified) | 5.02 | 4.92 | 1.6 | -0.27 | – | – | – |
| CC(C)NCC(O)COc1ccc(O)c2ccccc12 (stereo unspecified) [4-HYDROXYPROPRANOLOL SULFATE] | 4.6 | 4.39 | 1.8 | 0.39 | – | – | – |
| Cl.NC(=O)CCCNCC(O)COc1cccc2ccccc12 (stereo unspecified) | – | – | – | 0.31 | 4.89 | 4.79 | 1.4 |
| Cl.NCCCNCC(O)COc1cccc2ccccc12 (stereo unspecified) | 4.5 | 4.47 | 1 | -0.19 | – | – | – |
| CC(C)NCC(O)COc1ccc(S(N)(=O)=O)c2ccccc12.Cl (stereo unspecified) | 3.58 | 3.35 | 1.7 | -0.51 | – | – | – |
| C[N+](C)(C)CCCNCC(O)COc1cccc2ccccc12.Cl.[Cl-] (stereo unspecified) | 3.08 | 3.06 | 1.1 | -1.89 | – | – | – |
| CC(C)NCC(O)COc1cccc2ccccc12 (stereo unspecified) [PROPRANOLOL] | 5.43 | 5.21 | – | – | – | – | – |
| CC(C)NCC(O)COc1ccc(Cl)c2ccccc12 (stereo unspecified) | 5.2 | 5.26 | 0.9 | 2 | – | – | – |
| COCCCNCC(O)COc1cccc2ccccc12 (stereo unspecified) | 5.45 | 5.4 | 1.5 | 1.28 | – | – | – |
| Br.CC(C)NCC(O)COc1c(Br)cc(Br)c2ccccc12 (stereo unspecified) | 5.1 | 5.53 | 0.4 | 2.71 | – | – | – |
| CCCCNCC(O)COc1cccc2ccccc12 (stereo unspecified) | 5.64 | 5.38 | 1.8 | 2.08 | – | – | – |
| Cl.O=C(O)CCCNCC(O)COc1cccc2ccccc12 (stereo unspecified) | 3.41 | 3.02 | 2 | 0.21 | – | – | – |
